The values that follow come from ChEMBL document CHEMBL1914406, “Inhibitory effect of novel 5-O-acyl juglones on mammalian DNA polymerase activity, cancer cell growth and inflammatory response” (Bioorg Med Chem, 2011).

pIC50: −log10 of the molar value. The source made the active and inactive calls. No cut-off for these calls is given here.

One experiment deals with Mus musculus. The experiment can be described thus: Antiinflammatory activity in mouse assessed as inhibition of TPA-induced mouse ear edema at 500 ug/ear administered 30 mins before TPA challenge measured after 7 hrs relative to untreated control. The format is functional, organism-based. The method, boiled down: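 Compound (500 µg) applied to one mouse ear; 30 min later TPA (0.5 µg) applied to both ears. Edema scored after 7 h and expressed as percentage of edema. Mean ± SE, n = 6.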

Experiment [1] in a line: Inhibition of human DNA polymerase delta using poly(dA)/oligo(dT)18 (A/T = 2/1) and dTTP as the DNA template-primer and nucleotide substrate after 60 mins. The procedure, abridged:
(§1)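 Compound in DMSO, sonicated 30 s. Premixed 0 °C, 10 min with enzyme (0.05 units) in 50 mM Tris-HCl pH 7.5, 1 mM DTT, 50% glycerol, 0.1 mM EDTA, then added to standard reaction mixture. Template-primers: poly(dA)/oligo(dT)18 (2/1) for pols, oligo(dT)18 for TdT, poly(rA)/oligo(dT)18 for HIV-1 RT, with [3H]dTTP. 60 min at 37 °C (Taq 74 °C). Activity relative to no-inhibitor control; mean ± SE of three experiments.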

In experiment [2] the test system is HCT-116. The experiment can be described thus: Cytotoxicity against human HCT116 cells by WST-1 assay relative to aphidicolin. The format is functional, cell-based.
Experiment [3] concerns HCT-116. The experiment can be described thus: Cytotoxicity against human HCT116 cells by WST-1 assay relative to camptothecin. The format is functional, cell-based.
A short description of experiment [4]: Inhibition of cauliflower DNA polymerase alpha using poly(dA)/oligo(dT)18 (A/T = 2/1) and dTTP as the DNA template-primer and nucleotide substrate after 60 mins. Details: species or system Brassica oleracea var. botrytis. The method, boiled down: as §1
In experiment [5] the test system is HCT-116. The experiment can be described thus: Cytotoxicity against human HCT116 cells by WST-1 assay relative to etoposide. The format is functional, cell-based.
The next experiment addresses T7 RNA polymerase (Enterobacteria phage T7, UniProt P00573). The experiment in a line: Inhibition of T7 RNA polymerase using salmon sperm DNA and [3H]UTP at 25 degree C after 30 mins by liquid scintillation counting. Details: species or system Escherichia phage T7.
The subject of experiment [6] is HCT-116. The experiment in a line: Cytotoxicity against human HCT116 cells by WST-1 assay. The format is functional, cell-based. The method, boiled down: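 HCT116 colon carcinoma cells (ATCC) grown in McCoy's 5A with 10% FBS, penicillin and streptomycin, 37 °C, 5% CO2. Plated at 1 × 10⁴ cells/well together with compound, which was diluted from a 10 mM DMSO stock into medium (final 0.5% DMSO). Incubated 24 h. Viability read by WST-1, expressed relative to untreated cells.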

Experiment [7] can be described thus: Inhibition of calf primase of DNA polymerase alpha. Also on record: species or system Bos taurus. The procedure, abridged: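 Calf primase of pol α and mouse IMP dehydrogenase type II measured by standard assays per manufacturer's specifications. Activity relative to no-compound control (100%).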
The subject of the next experiment is RAW264.7. The experiment can be described thus: Antiinflammatory activity in mouse RAW264.7 cells assessed as inhibition of LPS-induced TNFalpha secretion at 5 uM treated 30 mins before LPS challenge measured after 24 hrs by ELISA. The experiment is classed as functional, cell-based. The procedure, abridged: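 RAW264.7 cells in MEM with 4.5 g/L glucose, 10% FCS, 5 mM L-glutamine, at 37 °C in 5% CO2. Seeded at 5 × 10⁴ cells/well and grown 24 h. Compound (final 1 and 5 µM) given 30 min before 100 ng/mL LPS. After 24 h, TNF-α in the medium measured by ELISA, relative to the no-compound value (100%). Mean ± SE, n = 4.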

Sequence of T7 RNA polymerase (P00573 whole entry): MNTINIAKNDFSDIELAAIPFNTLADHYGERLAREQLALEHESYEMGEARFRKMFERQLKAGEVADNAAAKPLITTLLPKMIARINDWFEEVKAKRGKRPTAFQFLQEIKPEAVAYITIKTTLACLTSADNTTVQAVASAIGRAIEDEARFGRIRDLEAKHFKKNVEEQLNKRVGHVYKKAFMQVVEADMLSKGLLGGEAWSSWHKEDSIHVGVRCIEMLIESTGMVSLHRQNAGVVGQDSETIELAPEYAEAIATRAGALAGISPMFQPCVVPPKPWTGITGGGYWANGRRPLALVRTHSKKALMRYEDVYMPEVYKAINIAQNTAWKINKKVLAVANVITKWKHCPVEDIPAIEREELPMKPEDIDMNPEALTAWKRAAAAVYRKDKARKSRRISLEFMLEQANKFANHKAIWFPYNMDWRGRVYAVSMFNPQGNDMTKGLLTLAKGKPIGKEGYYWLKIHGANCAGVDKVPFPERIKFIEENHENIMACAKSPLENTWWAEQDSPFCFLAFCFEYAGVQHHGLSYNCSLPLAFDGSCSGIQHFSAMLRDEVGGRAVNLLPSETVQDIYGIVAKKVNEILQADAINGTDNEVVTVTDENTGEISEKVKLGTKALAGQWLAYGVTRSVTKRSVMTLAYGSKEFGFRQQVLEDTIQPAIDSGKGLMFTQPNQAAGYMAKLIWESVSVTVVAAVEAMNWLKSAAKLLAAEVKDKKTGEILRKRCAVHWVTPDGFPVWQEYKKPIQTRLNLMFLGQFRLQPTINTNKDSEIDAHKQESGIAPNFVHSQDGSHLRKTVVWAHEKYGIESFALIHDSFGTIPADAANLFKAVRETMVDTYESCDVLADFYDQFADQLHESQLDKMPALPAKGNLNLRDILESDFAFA

In the case of `CCCCCCCC/C=C\CCCCCCCC(=O)Oc1cccc2c1C(=O)C=CC2=O`, the outcome in the experiment on Mus musculus, in the experiment on HCT-116 [2], in the experiment with HCT-116 [3], in the experiment on HCT-116 [5] and with HCT-116 [6] was Active. The pIC50 is 6.13 in experiment [1], less than 3.70 in experiment [4], less than 4.00 at T7 RNA polymerase and less than 4.00 in experiment [7].

`CCCCCCCCCCCC(=O)Oc1cccc2c1C(=O)C=CC2=O`: the result in the experiment with Mus musculus and in the experiment with RAW264.7 was Active. For the same compound, the negative-log IC50 (pIC50) (in experiment [4]; on T7 RNA polymerase; in [7]) was less than 4.00 throughout.
